In ChEMBL document CHEMBL2046302, “Fused tricyclic indoles as S1P₁ agonists with robust efficacy in animal models of autoimmune disease” (Bioorg Med Chem Lett, 2012):
One block for each compound: values may come before it. Calls of active or inactive are those of the source. The rule behind the calls is not given here.

What was measured:
[1] = target: T1, Sphingosine 1-phosphate receptor 1 (Homo sapiens, UniProt P21453); assay: Agonist activity against human S1P1 assessed as accumulation of cAMP by HTRF assay; format: functional
T1 sequence (P21453 whole entry): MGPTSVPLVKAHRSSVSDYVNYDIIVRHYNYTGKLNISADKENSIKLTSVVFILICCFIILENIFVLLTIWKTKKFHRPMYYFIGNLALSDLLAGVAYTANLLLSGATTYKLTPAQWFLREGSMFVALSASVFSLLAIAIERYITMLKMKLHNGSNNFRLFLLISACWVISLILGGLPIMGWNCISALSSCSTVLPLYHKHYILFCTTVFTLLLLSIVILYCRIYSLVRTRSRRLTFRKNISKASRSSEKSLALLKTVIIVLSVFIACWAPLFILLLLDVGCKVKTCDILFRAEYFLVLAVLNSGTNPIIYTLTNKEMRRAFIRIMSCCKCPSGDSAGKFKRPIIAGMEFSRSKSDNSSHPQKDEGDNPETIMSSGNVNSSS
How it was run: (§1)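 Agonist EC50 was read from a cAMP HTRF assay run on human, rat and mouse S1P1. Response was scaled against S1P, and values are the mean of three or more replicates.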

[2] = test system: Rattus norvegicus; assay: Immunosuppressant activity in collagen-induced Lewis rat arthritis model assessed as reduction in joint inflammation at 1 mg/kg, po qd; format: functional, organism-based; set-up: dose 1 mg/kg
[3] = test system: Rattus norvegicus; assay: Toxicity in telemeterized Charles-River Sprague-Dawley rat assessed as reduction in heart rate at 3 mg/kg, po measured over 20 hrs; format: organism-based; set-up: dose 3 mg/kg, route oral; settings: in vivo
How it was run: (§2)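 Telemeterized Charles River Sprague–Dawley rats received 3 or 30 mg/kg orally as a suspension in 0.5% methyl cellulose, with vehicle-treated and positive-control groups. Heart rate was recorded hourly over 20 h.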

[4] = test system: Mus musculus; assay: Immunosuppressant activity in autoimmune encephalomyelitis C57B1/6 mouse model assessed as reduction in disease score at 1 mg/kg, po qd administered on day 3 post challenge; format: functional, organism-based; set-up: dose 1 mg/kg
How it was run: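 Oral dosing once daily in 0.5% methylcellulose began on day 3. Signs of disease were monitored daily and graded on a 1–5 scale, from limp tail or hind-limb weakness (1) to death (5).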

[5] = Volume of distribution at steady state in Sprague-Dawley rat at 2 mg/kg, iv and 3 mg/kg, po; format: ADME, organism-based; settings: in vivo, read-out: Vdss
How it was run: (§3)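 Male Sprague–Dawley rats received 2.0 mg/kg IV in 100% PEG400 and 3.0 mg/kg PO in 0.5% methyl cellulose. Clearance, Vss, terminal half-life, Cmax, AUClast and oral bioavailability were derived from plasma levels.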

[6] = target: Sphingosine 1-phosphate receptor 1 (Mus musculus, UniProt O08530); assay: Agonist activity against mouse S1P1 assessed as accumulation of cAMP by HTRF assay; format: functional; how it was run: as §1
Chain of Sphingosine 1-phosphate receptor 1 (Mus musculus, UniProt O08530) (O08530 whole entry): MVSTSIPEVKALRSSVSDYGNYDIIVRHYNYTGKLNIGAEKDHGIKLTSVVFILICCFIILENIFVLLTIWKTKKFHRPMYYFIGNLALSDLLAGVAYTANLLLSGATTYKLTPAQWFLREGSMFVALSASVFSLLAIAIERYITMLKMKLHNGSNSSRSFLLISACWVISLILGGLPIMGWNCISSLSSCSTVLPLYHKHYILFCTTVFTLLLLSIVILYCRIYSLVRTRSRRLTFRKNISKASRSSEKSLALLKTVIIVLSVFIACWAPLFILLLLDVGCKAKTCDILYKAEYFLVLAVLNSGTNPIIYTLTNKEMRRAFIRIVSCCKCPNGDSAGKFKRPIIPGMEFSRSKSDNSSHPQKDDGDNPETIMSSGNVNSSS

[7] = test system: Salmonella typhimurium; assay: Mutagenic activity against Salmonella typhimurium assessed as base pair mutation by ames test; format: toxicity, organism-based; settings: salmonella enterica subsp. enterica serovar typhimurium
How it was run: (§4)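 Ames bacterial reverse mutation test on five strains, scored for frame-shift and base-pair substitution mutations.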

[8] = target: Sphingosine 1-phosphate receptor 3 (Homo sapiens, UniProt Q99500); assay: Agonist activity against human S1P3 by beta arrestin recruitment assay; format: functional
Chain of Sphingosine 1-phosphate receptor 3 (Q99500 whole entry): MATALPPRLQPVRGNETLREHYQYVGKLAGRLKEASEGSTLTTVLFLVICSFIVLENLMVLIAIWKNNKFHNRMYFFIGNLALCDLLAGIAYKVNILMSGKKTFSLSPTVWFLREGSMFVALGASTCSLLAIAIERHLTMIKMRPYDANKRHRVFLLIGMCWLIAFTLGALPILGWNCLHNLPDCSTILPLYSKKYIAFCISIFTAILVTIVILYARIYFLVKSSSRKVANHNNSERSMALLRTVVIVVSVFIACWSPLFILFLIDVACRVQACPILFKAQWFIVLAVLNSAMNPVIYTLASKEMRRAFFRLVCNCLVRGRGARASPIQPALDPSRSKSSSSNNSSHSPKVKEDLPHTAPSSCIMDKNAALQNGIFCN
How it was run: (§5)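 Agonist EC50 at human S1P1 through S1P5 was measured by β-arrestin recruitment. Values are the mean of three or more replicates.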

[9] = test system: Rattus norvegicus; assay: Toxicity in telemeterized Charles-River Sprague-Dawley rat assessed as reduction in heart rate at 30 mg/kg, po measured over 20 hrs; format: organism-based; set-up: dose 30 mg/kg, route oral; settings: in vivo; how it was run: as §2
[10] = test system: Salmonella typhimurium; assay: Mutagenic activity against Salmonella typhimurium assessed as frame shift mutation by ames test; format: toxicity, organism-based; settings: salmonella enterica subsp. enterica serovar typhimurium; how it was run: as §4
[11] = target: Cytochrome P450 2C9 (Homo sapiens, UniProt P11712); assay: Inhibition of CYP2C9; format: ADME
Chain of Cytochrome P450 2C9 (P11712 whole entry): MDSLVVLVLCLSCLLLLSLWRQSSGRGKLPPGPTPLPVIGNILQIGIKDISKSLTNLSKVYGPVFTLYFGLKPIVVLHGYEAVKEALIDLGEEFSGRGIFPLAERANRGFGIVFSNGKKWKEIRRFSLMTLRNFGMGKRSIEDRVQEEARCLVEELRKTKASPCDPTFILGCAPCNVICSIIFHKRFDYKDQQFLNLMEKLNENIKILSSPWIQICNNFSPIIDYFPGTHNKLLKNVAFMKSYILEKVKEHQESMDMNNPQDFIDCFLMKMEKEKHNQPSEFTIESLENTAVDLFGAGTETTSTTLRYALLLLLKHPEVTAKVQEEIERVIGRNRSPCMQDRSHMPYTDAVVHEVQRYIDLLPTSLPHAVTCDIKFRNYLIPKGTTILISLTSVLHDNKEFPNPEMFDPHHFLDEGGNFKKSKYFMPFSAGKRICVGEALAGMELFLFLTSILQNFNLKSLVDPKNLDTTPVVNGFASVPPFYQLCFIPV

[12] = target: T2, Cytochrome P450 1A2 (Homo sapiens, UniProt P05177); assay: Inhibition of CYP1A2; format: ADME
T2 sequence (P05177 whole entry): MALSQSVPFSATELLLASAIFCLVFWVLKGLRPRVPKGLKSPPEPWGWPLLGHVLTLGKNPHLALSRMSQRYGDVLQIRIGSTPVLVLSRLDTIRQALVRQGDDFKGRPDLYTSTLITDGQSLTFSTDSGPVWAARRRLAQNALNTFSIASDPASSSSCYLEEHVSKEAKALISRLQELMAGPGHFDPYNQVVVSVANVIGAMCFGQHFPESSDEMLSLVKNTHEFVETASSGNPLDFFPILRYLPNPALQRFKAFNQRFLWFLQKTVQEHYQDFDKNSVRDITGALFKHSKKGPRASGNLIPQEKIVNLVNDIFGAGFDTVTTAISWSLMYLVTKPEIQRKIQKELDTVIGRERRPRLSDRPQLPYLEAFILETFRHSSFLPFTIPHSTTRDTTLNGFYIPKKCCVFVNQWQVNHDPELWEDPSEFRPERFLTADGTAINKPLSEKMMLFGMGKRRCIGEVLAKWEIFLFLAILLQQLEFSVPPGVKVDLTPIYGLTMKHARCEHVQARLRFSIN

[13] = target: Sphingosine 1-phosphate receptor 2 (Homo sapiens, UniProt O95136); assay: Agonist activity against human S1P2 by beta arrestin recruitment assay; format: functional; how it was run: as §5
Chain of Sphingosine 1-phosphate receptor 2 (O95136 whole entry): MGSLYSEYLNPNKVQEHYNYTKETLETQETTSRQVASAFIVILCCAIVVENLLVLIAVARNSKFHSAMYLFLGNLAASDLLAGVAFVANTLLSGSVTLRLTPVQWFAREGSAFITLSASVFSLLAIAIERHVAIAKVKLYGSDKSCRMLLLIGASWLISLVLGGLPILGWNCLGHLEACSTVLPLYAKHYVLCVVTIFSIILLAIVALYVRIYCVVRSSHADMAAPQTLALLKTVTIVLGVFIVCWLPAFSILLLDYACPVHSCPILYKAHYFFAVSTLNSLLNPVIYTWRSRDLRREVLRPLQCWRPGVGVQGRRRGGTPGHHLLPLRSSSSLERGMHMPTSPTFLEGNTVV

[14] = target: Cytochrome P450 2D6 (Homo sapiens, UniProt P10635); assay: Inhibition of CYP2D6; format: ADME
Chain of Cytochrome P450 2D6 (P10635 whole entry): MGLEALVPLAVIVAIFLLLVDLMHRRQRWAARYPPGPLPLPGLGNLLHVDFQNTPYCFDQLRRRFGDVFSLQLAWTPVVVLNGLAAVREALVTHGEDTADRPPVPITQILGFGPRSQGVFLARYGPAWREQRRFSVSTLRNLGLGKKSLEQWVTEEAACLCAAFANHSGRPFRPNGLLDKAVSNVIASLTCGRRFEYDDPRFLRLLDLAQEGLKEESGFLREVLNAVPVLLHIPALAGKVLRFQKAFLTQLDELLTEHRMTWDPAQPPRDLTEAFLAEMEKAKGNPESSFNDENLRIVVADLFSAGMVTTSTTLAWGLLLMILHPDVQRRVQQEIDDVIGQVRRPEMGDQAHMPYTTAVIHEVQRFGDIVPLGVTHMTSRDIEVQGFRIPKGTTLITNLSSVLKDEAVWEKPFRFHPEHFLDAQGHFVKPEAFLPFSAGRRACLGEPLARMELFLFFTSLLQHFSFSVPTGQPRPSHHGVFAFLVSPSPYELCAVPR

[15] = AUClast in Sprague-Dawley rat in Sprague-Dawley rat at 2 mg/kg, iv and 3 mg/kg, po; format: ADME, organism-based; settings: plasma; how it was run: as §3
[16] = target: T3, Voltage-gated inwardly rectifying potassium channel KCNH2 (Homo sapiens, UniProt Q12809); assay: Inhibition of human ERG by astemizole assay
T3 sequence (Q12809 whole entry): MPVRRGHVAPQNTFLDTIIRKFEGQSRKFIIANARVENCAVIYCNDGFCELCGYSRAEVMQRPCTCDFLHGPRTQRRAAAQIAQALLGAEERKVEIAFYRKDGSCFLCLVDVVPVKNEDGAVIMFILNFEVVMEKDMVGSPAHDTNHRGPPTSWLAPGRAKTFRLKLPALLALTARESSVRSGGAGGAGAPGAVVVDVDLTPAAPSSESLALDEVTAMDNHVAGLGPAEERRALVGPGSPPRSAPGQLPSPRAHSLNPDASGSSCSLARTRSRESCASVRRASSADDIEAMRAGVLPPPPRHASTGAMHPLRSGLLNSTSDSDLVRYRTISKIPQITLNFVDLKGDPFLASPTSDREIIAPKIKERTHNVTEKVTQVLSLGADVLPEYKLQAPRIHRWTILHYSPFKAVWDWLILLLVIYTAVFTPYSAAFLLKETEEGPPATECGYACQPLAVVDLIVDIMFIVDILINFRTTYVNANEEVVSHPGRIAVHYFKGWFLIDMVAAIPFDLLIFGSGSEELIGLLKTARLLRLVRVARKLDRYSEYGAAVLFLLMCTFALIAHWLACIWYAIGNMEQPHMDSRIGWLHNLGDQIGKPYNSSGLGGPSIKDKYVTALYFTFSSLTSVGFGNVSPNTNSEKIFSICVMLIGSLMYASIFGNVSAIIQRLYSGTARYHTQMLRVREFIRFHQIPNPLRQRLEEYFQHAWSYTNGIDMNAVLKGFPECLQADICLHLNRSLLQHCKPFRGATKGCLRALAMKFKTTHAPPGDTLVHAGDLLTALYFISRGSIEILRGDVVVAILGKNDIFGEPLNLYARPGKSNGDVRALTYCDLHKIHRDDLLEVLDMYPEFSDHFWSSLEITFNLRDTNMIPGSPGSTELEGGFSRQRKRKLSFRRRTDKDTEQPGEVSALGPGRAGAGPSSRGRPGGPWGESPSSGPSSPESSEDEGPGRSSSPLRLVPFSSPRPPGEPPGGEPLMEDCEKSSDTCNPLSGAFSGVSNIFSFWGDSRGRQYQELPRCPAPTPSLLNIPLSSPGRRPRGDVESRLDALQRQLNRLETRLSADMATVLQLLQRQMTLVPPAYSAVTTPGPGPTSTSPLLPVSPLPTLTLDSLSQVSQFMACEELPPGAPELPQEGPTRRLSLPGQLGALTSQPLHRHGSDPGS

[17] = target: T3, Voltage-gated inwardly rectifying potassium channel KCNH2; assay: Inhibition of human ERG by patch clamp assay
[18] = Clearance in Sprague-Dawley rat at 2 mg/kg, iv and 3 mg/kg, po; format: ADME, organism-based; settings: in vivo; how it was run: as §3
[19] = Half life in rat liver microsome; format: ADME; settings: liver microsomes
[20] = Half life in human liver microsome; format: ADME; settings: liver microsomes
[21] = target: Cytochrome P450 3A4 (Homo sapiens, UniProt P08684); assay: Inhibition of CYP3A4; format: ADME
[22] = Terminal half life in Sprague-Dawley rat at 2 mg/kg, iv and 3 mg/kg, po; format: ADME, organism-based; settings: in vivo, read-out: beta t1/2 (converted); how it was run: as §3
[23] = Cmax in Sprague-Dawley rat in Sprague-Dawley rat at 2 mg/kg, iv and 3 mg/kg, po; format: ADME, organism-based; settings: in vivo; how it was run: as §3
[24] = target: Sphingosine 1-phosphate receptor 1 (Rattus norvegicus, UniProt P48303); assay: Agonist activity against rat S1P1 assessed as accumulation of cAMP by HTRF assay; format: functional; how it was run: as §1
Chain of Sphingosine 1-phosphate receptor 1 (Rattus norvegicus, UniProt P48303) (P48303 whole entry): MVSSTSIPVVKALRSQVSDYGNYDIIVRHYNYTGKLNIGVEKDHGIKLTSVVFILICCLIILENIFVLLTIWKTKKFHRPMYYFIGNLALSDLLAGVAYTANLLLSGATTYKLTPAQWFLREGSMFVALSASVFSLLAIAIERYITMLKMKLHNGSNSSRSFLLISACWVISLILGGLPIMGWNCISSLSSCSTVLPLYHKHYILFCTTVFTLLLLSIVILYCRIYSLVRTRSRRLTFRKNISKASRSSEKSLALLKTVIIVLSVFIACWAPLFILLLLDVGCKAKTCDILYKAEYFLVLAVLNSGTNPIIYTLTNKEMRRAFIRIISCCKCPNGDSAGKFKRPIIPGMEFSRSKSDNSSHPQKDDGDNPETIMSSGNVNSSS

[25] = target: T1, Sphingosine 1-phosphate receptor 1; assay: Agonist activity against human S1P1 by beta arrestin recruitment assay; format: functional; how it was run: as §5
[26] = target: Sphingosine 1-phosphate receptor 5 (Homo sapiens, UniProt Q9H228); assay: Agonist activity against human S1P5 by beta arrestin recruitment assay; format: functional; how it was run: as §5
Chain of Sphingosine 1-phosphate receptor 5 (Q9H228 whole entry): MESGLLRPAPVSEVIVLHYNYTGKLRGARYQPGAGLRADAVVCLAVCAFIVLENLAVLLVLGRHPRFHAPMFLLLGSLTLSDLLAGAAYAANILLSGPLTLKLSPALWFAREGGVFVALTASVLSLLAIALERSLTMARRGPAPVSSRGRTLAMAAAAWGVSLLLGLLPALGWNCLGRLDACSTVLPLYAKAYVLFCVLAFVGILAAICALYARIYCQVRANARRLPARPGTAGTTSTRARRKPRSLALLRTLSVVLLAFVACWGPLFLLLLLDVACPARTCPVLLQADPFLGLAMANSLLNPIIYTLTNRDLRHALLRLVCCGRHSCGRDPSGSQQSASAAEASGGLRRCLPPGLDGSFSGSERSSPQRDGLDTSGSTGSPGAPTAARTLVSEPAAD

[27] = target: Cytochrome P450 2C19 (Homo sapiens, UniProt P33261); assay: Inhibition of CYP2C19; format: ADME
Chain of Cytochrome P450 2C19 (P33261 whole entry): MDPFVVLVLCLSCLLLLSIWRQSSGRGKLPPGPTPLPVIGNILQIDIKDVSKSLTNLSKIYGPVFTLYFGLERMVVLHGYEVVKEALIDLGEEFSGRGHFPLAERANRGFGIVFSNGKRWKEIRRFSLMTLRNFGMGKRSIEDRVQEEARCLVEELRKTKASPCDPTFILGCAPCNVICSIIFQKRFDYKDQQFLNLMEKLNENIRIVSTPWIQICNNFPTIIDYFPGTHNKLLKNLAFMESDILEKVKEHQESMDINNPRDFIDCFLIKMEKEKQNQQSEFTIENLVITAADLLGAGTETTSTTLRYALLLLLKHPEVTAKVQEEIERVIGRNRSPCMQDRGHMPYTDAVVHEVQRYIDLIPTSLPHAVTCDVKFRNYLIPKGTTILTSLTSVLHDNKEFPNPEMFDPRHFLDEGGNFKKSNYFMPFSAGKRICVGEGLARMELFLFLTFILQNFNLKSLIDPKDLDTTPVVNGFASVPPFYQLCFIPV

[28] = Oral bioavailability in Sprague-Dawley rat at 3 mg/kg; format: ADME, organism-based; settings: in vivo; how it was run: as §3
[29] = target: T4, Sphingosine 1-phosphate receptor 4 (Homo sapiens, UniProt O95977); assay: Agonist activity against human S1P4 by beta arrestin recruitment assay; format: functional; how it was run: as §5
T4 sequence (O95977 whole entry): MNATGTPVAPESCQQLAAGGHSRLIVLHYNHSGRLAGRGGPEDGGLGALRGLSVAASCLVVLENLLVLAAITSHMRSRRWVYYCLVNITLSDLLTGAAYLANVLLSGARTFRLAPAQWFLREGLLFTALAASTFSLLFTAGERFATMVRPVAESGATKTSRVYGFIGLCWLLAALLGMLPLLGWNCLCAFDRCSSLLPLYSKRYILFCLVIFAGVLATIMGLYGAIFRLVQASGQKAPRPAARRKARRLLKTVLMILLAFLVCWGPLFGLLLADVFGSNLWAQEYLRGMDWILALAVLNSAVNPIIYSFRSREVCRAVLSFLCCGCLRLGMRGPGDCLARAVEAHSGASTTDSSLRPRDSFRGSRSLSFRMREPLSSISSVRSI

EC50 [1]: 2.1 nM
Compound: O=C(O)CC1CCn2c1cc1cc(-c3noc(-c4cc(C(F)(F)F)cc(C(F)(F)F)c4)n3)ccc12 (racemic)

EC50 [1]: 3.2 nM
Compound: N#Cc1cc(-c2nc(-c3ccc4[nH]c5c(c4c3)CCC5CC(=O)O)no2)ccc1OC(F)(F)F (racemic)

Further lines, the compound ahead of its results:

Compound: COc1cc(C#N)cc(-c2nc(-c3ccc4c(c3)cc3n4CCC3CC(=O)O)no2)c1 (racemic)
EC50 [1]: 4.6 nM

Compound: CCCCCCCCc1ccc(CCC(N)(CO)CO)cc1 [FINGOLIMOD]
Activity [2]: Active
Activity [3]: Toxic
Activity [4]: Active

Compound: N#Cc1cc(OC(F)(F)F)cc(-c2nc(-c3ccc4c(c3)cc3n4CCC3CC(=O)O)no2)c1 (single isomer, unassigned; enantiomer 2)
Vd [5]: 0.234 L/kg
EC50 [6]: 0.52 nM
Activity [7]: Non-toxic
EC50 [8]: > 100000 nM
Activity [9]: Non-toxic
EC50 [1]: 0.08 nM
Activity [10]: Non-toxic
IC50 [11]: > 30000 nM
IC50 [12]: > 30000 nM
EC50 [13]: > 100000 nM
IC50 [14]: > 30000 nM
AUC(0-t) [15]: 124 µg·h/mL
IC50 [16]: > 30000 nM
IC50 [17]: > 400000 nM
clearance [18]: 0.422 mL/min/kg
half-life [19]: > 1 h
Activity [3]: Non-toxic
half-life [20]: > 1 h
IC50 [21]: > 30000 nM
half-life [22]: 4.68 h
Cmax [23]: 13300 ng/mL
EC50 [24]: 0.1 nM
EC50 [25]: 4.8 nM
EC50 [26]: 21 nM
IC50 [27]: > 30000 nM
bioavailability [28]: 100%
EC50 [29]: > 100000 nM
